For one assay, the system named is NCI-H23. Briefly: Cytostatic activity against human NCI-H23 cells after 5 days by SRB assay. The assay is classed as functional. The note with it: NCI-H23, 120 h. In outline: (§1)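 Cells seeded per line density, overnight at 37 °C; day-zero plate TCA-fixed. 5-fold serial dilutions added, 5-day incubation; TCA fixation, 0.057% SRB in 1% acetic acid 30 min, dye dissolved in 10 mM Tris pH 10.5, A500. Growth relative to day-zero and untreated; GIC50 from sigmoidal dose–response fit; mean of two independent experiments.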
On the technique in general: In SRB staining, fixed cells bind dye roughly in proportion to their protein.

Another assay relates to PC-3. Briefly: Cytostatic activity against human PC3 cells after 5 days by SRB assay. It is filed as functional. The note with it: PC-3, 120 h. In outline: as §1
Another assay concerns HCT-116. Nature of the assay: Cytostatic activity against human HCT116 cells after 5 days by SRB assay. The assay is classed as functional. Conditions: HCT-116, 120 h. In outline:
as §1

The nature of assay [1]: Cytostatic activity against human Hs578 cells after 5 days by SRB assay. The assay is classed as functional. The note with it: Hs578, 120 h. In outline:
as §1

Another assay relates to MT4. Nature of the assay: Cytostatic activity against human MT4 cells after 5 days by SRB assay. It is filed as functional. The note with it: MT4, 120 h.
The next assay relates to HL-60. Nature of the assay: Cytotoxicity against human HL60 cells after 3 days by XTT assay. The assay is classed as functional, cell-based. Conditions: HL-60, 72 h. In a few lines:
(§2)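 Suspension-grown cell lines, 3-day compound incubation; viability read by XTT metabolic assay; IC50 averaged from four independent experiments.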
For orientation: Formazan colour is commonly taken as a measure of viable cells.

Assay [2] is described as follows: Cytotoxicity against human HeLaS3 cells after 3 days by XTT assay. It is filed as functional, cell-based. Conditions: HeLa S3, 72 h. In outline:
as §2

The subject of a further assay is CCRF-CEM. Briefly: Cytotoxicity against human CCRF-CEM cells after 3 days by XTT assay. The assay is classed as functional, cell-based. The note with it: 72 h. In a few lines:
as §2

The next assay has as its system DU-145. Nature of the assay: Cytostatic activity against human DU145 cells after 5 days by SRB assay. Conditions: DU-145, 120 h. The assay is classed as functional. In a few lines:
as §1

Another assay addresses Adenosine kinase (Homo sapiens, UniProt P55263). Briefly: Inhibition of human ADK using [3H]-adenosine by scintillation counting.
In another assay the test system is A549. Nature of the assay: Cytostatic activity against human A549 cells after 5 days by SRB assay. The assay is classed as functional. The note with it: A549, 120 h. In outline: as §1
The subject of a further assay is HCT-15. Nature of the assay: Cytostatic activity against human HCT15 cells after 5 days by SRB assay. It is filed as functional. The note with it: HCT-15, 120 h. In a few lines: as §1
Assay [3] deals with K562. Nature of the assay: Cytotoxicity against human K562 cells after 3 days by MTT assay. It is filed as functional, cell-based. The note with it: K562, 72 h.
For assay [4], the system named is K562. Briefly: Cytotoxicity against human paclitaxel resistant K562 cells after 3 days by MTT assay. The assay is classed as functional, cell-based. The note with it: K562, 72 h.
The subject of another assay is BV-173. Nature of the assay: Cytotoxicity against human BV173 cells after 3 days by MTT assay. The assay is classed as functional, cell-based. Conditions: BV-173, 72 h.
Assay [5] is described as follows: Cytotoxicity against human CEM-DNR-bulk cells after 3 days by MTT assay. The assay is classed as functional, cell-based. The note with it: 72 h.
The subject of the next assay is L1210. Nature of the assay: Cytotoxicity against mouse L1210 cells after 3 days by MTT assay. It is filed as functional, cell-based. Conditions: L1210, 72 h.
Another assay concerns EL4. Briefly: Cytotoxicity against mouse EL4 cells after 3 days by MTT assay. The assay is classed as functional, cell-based. The note with it: EL4, 72 h.
Another assay has as its system MCF7. Nature of the assay: Cytotoxicity against human MCF7 cells after 3 days by MTT assay. It is filed as functional, cell-based. Conditions: MCF7, 72 h.
Assay [6] relates to BT-549. Nature of the assay: Cytotoxicity against human BT549 cells after 3 days by MTT assay. The assay is classed as functional, cell-based. Conditions: BT-549, 72 h.
A further assay relates to MDA-MB-231. Nature of the assay: Cytotoxicity against human MDA-MB-231 cells after 3 days by MTT assay. It is filed as functional, cell-based. Conditions: MDA-MB-231, 72 h.
The next assay deals with SK-N-AS. Briefly: Cytotoxicity against human SK-N-AS cells after 3 days by MTT assay. Conditions: 72 h. The assay is classed as functional, cell-based.
The nature of assay [7]: Cytotoxicity against human U87MG cells after 3 days by MTT assay. The assay is classed as functional, cell-based, U-87MG ATCC. The note with it: U-87 MG, 72 h.
Another assay relates to C6. Nature of the assay: Cytotoxicity against rat C6 cells after 3 days by MTT assay. The assay is classed as functional, cell-based. The note with it: C6, 72 h.
Another assay has as its system HT-29. Briefly: Cytotoxicity against human HT-29 cells after 3 days by MTT assay. The assay is classed as functional, cell-based. Conditions: HT-29, 72 h.
Another assay relates to CT26. Nature of the assay: Cytotoxicity against mouse CT26 cells after 3 days by MTT assay. It is filed as functional, cell-based. Conditions: CT26, 72 h.
The test system of a further assay is LNCaP. Nature of the assay: Cytotoxicity against human LNCAP cells after 3 days by MTT assay. The note with it: 72 h. It is filed as functional, cell-based.
Assay [8] can be described thus: Cytotoxicity against human NCI-H146 cells after 3 days by MTT assay. The assay is classed as functional, cell-based. Conditions: NCI-H146, 72 h.
Assay [9] is described as follows: Cytotoxicity against human MES-SA cells after 3 days by MTT assay. The assay is classed as functional, cell-based. The note with it: 72 h.
A further assay has as its system HeLa. Briefly: Cytotoxicity against human HeLa cells after 3 days by MTT assay. It is filed as functional, cell-based. Conditions: 72 h.
The subject of a further assay is SK-OV-3. Briefly: Cytotoxicity against human SKOV3 cells after 3 days by MTT assay. The assay is classed as functional, cell-based. The note with it: SK-OV-3, 72 h.
For the next assay, the system named is SK-MEL-2. Briefly: Cytotoxicity against human SK-MEL-2 cells after 3 days by MTT assay. It is filed as functional, cell-based. The note with it: SK-MEL-2, 72 h.
The test system of another assay is HPAC. Briefly: Cytotoxicity against human HPAC cells after 3 days by MTT assay. The note with it: 72 h. It is filed as functional, cell-based.
Assay [10] is described as follows: Cytotoxicity against mouse P388D1 cells after 3 days by MTT assay. It is filed as functional, cell-based. Conditions: P388D1, 72 h.
Another assay relates to BJ. Nature of the assay: Cytotoxicity against human BJ cells after 3 days by MTT assay. It is filed as cell-based. The note with it: 72 h.
The test system of assay [11] is BT-549. Nature of the assay: Cytostatic activity against human BT549 cells after 5 days by SRB assay. It is filed as functional. Conditions: BT-549, 120 h. In a few lines:
as §1

Some results are limits rather than exact numbers.

Adenosine kinase, sequence (P55263 whole entry): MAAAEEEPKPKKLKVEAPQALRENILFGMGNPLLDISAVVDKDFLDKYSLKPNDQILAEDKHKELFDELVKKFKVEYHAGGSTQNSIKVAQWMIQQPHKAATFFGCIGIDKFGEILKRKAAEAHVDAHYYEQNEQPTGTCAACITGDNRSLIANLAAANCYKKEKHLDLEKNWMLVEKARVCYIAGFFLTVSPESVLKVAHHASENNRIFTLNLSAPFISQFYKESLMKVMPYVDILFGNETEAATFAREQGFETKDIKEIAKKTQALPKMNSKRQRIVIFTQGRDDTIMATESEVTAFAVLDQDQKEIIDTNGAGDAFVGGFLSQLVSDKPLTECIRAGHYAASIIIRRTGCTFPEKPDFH

The term GI50 denotes the concentration that inhibits growth by half. The low end stands for greater sensitivity of the cells, the high end for lower sensitivity of the cells. As usually defined, the IC50 is the concentration that inhibits the measured activity by half. Lower therefore signals greater potency. For the molecule `Nc1ncnc2c1c(-c1c[nH]nn1)cn2[C@@H]1O[C@H](CO)[C@@H](O)[C@H]1O`, the GI50 in the assay on NCI-H23 was 4 nM; with PC-3, 5 nM; in the assay with HCT-116, 4 nM; in assay [1] it was 3 nM; with MT4 it was 18 nM. The half-inhibitory concentration (IC50) with HL-60 is 310 nM; in assay [2], 90 nM; in the assay with CCRF-CEM, 60 nM.
On to `Nc1ncnc2c1c(-c1cccc3ccccc13)cn2[C@@H]1O[C@H](CO)[C@@H](O)[C@H]1O`, for which the concentration for 50% growth inhibition (GI50) (with NCI-H23; with DU-145; in the assay with HCT-116; in [1]) was more than 10000 nM each time. Also, the IC50 (in the assay with HL-60; in [2]; in the assay with CCRF-CEM; on Adenosine kinase) was more than 10000 nM in each case.
`C#Cc1cn([C@@H]2O[C@H](CO)[C@@H](O)[C@H]2O)c2ncnc(N)c12`: the GI50 with NCI-H23 came to 1 nM; in the assay with PC-3 it was 11 nM; in the assay on HCT-116 it was 2 nM; in assay [1], 1 nM; with MT4, 1 nM. Moreover, the half-inhibitory concentration (IC50) came out at 90 nM with HL-60, 20 nM in assay [2], 10 nM in the assay on CCRF-CEM and 200 nM at Adenosine kinase.
As to `CSc1ccc(-c2cn([C@@H]3O[C@H](CO)[C@@H](O)[C@H]3O)c3ncnc(N)c23)cc1`, the 50% growth inhibitory concentration (GI50) amounted to 390 nM in the assay on NCI-H23; 1870 nM with DU-145; 1290 nM with HCT-116; 1970 nM in [1]; 4400 nM with MT4. The IC50 (in the assay on HL-60; in [2]; in the assay on CCRF-CEM; on Adenosine kinase) was more than 10000 nM each time.
`Nc1ncnc2c1c(-c1c[nH]cn1)cn2[C@@H]1O[C@H](CO)[C@@H](O)[C@H]1O`: the GI50 in the assay on NCI-H23 is 2 nM; in the assay on PC-3, 2 nM; in the assay with HCT-116 it was 3 nM; in assay [1], 2 nM; in the assay with MT4 it was 28 nM. Also, the half-maximal inhibitory concentration (IC50) with HL-60 was 130 nM; in [2], 70 nM; in the assay on CCRF-CEM, 70 nM; against Adenosine kinase, more than 10000 nM.
As to `Nc1ncnc2c1c(-c1ccco1)cn2[C@@H]1O[C@H](CO)[C@@H](O)[C@H]1O`, the 50% growth inhibitory concentration (GI50) in the assay on A549 was determined as 35 nM; in the assay with NCI-H23, 294 nM; in the assay with DU-145, 19 nM; in the assay on PC-3, 4 nM; in the assay with HCT-116, 48 nM; with HCT-15, 3 nM. Moreover, the GI50 in assay [1] turned out to be 17 nM; in the assay on MT4, 86 nM. In addition, the concentration for half-maximal inhibition (IC50) with HL-60 is 11600 nM; in assay [2], 50 nM; with CCRF-CEM it was 100 nM; on Adenosine kinase it was more than 2000 nM.
As to `Nc1ccn([C@@H]2O[C@H](CO)[C@@H](O)C2(F)F)c(=O)n1` [GEMCITABINE], the half-inhibitory concentration (IC50) in the assay on K562 [3] worked out at 718 nM; in the assay with K562 [4] it was 6 nM; in the assay on BV-173, 1 nM; in assay [5], 22 nM; in the assay with L1210, 7 nM; with EL4, 7 nM. Moreover, the 50% inhibitory concentration (IC50) was found to be 149 nM in the assay with MCF7; 8 nM in the assay on BT-549 [6]; 245 nM in the assay with MDA-MB-231; 1100 nM with SK-N-AS; 1490 nM in assay [7]; 504 nM with C6. The IC50 worked out at 1530 nM in the assay with HT-29; 6 nM in the assay on CT26; 512 nM in the assay with LNCaP; 2780 nM in assay [8]; 5 nM in assay [9]; 4120 nM in the assay on HeLa. The IC50 in the assay on SK-OV-3 is more than 10000 nM; in the assay on SK-MEL-2 it was 7110 nM; with HPAC, 73 nM; in [10], 19 nM; in the assay with BJ it was 9880 nM.
On to `COc1cccc2c1C(=O)c1c(O)c3c(c(O)c1C2=O)C[C@@](O)(C(=O)CO)C[C@@H]3O[C@H]1C[C@H](N)[C@H](O)[C@H](C)O1` [DOXORUBICIN], for which the GI50 in the assay on A549 worked out at 16 nM; with NCI-H23, 5 nM; with PC-3 it was 21 nM; in the assay with HCT-116, 11 nM; in [1], 6 nM; in the assay with BT-549 [11], 10 nM.

These data come from ChEMBL document CHEMBL1811802, “Synthesis and significant cytostatic activity of 7-hetaryl-7-deazaadenosines” (J Med Chem, 2011).
